# Most compounds without a hit are left out; they make up all but 2.8% or so of the library.
# CAL PDZ FP-1 = CAL PDZ (human) peptide binding inhibition; Q9HD26; inhibition, % at 24.9 µM; 300,000 compounds, 0.92% hits; purified CAL PDZ, TMR-peptide fluorescence polarization, 1 h;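 active = mean inhibition of at least 30% with at least half of replicates also reaching 30%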;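 also: 0% = DMSO neutral control and 100% = excess unlabeled competitor peptide PRC23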
# SR-BI DiI-HDL act = activators of SR-BI mediated HDL lipid uptake | CHO ldlA[mSR-BI] cells, DiI-HDL uptake fluorescence, 3 h; 100 = double the neutral-control signal | activation, % at 12.5 µM | 320,000 compounds, 0.096% hits;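 active = mean replicate activation of at least 60% and every replicate at or above 60%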;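 also: 0% = median plate neutral-control signal and 100% = twice that signal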
#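 Material: SR-BI-overexpressing, LDLR-lacking CHO cells; schedule: compound exposure 3 h, 37 °C; reagent: DiI-labelled HDL at 10 µg/mL final; technique: bottom-read fluorescence, 550/595 nm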
# dFosB act = enhances mouse delta FosB homodimer DNA binding; purified delta FosB, TAMRA-CDK5 oligo fluorescence polarization; percent of positive-control signal above neutral wells; activation, % at 25 µM; 340,000 compounds, 0.99% hits;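 active = mean activation above about 17%, with every replicate also reaching it, limit read from the data, passing the limit was not always enough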
# Target sequence (P13346 whole entry, looked up): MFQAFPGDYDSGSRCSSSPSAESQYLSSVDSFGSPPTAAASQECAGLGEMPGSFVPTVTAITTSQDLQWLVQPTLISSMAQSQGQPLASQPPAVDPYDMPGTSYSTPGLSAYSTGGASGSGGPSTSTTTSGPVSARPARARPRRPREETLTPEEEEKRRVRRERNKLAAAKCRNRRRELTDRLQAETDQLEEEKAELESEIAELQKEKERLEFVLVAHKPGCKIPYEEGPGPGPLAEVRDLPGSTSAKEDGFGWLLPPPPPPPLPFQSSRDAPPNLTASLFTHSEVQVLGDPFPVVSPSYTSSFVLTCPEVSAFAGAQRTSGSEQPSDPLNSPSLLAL
# SR-BI DiI inh = blocks mouse SR-BI lipid uptake from DiI-HDL | 320,000 compounds, 0.96% hits | Q61009 | ldlA[mSR-BI] CHO cells, DiI-HDL uptake fluorescence, 3 h | inhibition, % at 12.5 µM;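 active = mean replicate inhibition of at least 70% and a set share of replicates each scoring 70 or more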;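 also: 0% = median of neutral control wells and 100% = median of positive control wells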
# CAL PDZ FP-2 = blocks peptide binding to human CAL PDZ domain. Q9HD26. purified CAL PDZ, TMR-peptide fluorescence polarization, 1 h. inhibition, % at 20 µM. 330,000 compounds, 0.02% hits. AID 504414;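 active = highest replicate inhibition of at least 40%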;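 also: plate controls were DMSO neutral control wells for no effect and unlabeled competitor peptide control wells for full effect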
#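 Material – purified CerCALP PDZ construct · Detection – FP readout, S and P plane fluorescence · Measure – percent inhibition from loss of millipolarization · Controls – unlabelled peptide for full inhibition, DMSO wells as neutral · Probe or stimulus – TMR-labelled reporter peptide T*-PRC34 bound in PDZ groove · Times – 1 h at RT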
# * hit, by the source's call; . = no result shown.
SMILES,CAL PDZ FP-1,SR-BI DiI-HDL act,dFosB act,SR-BI DiI inh,CAL PDZ FP-2
COc1ccc(-c2cc(C(=O)Nc3c(C)n(C)n(-c4ccccc4)c3=O)c3ccccc3n2)c(OC)c1,-5,-69,-3,69,-3
Cc1c(NC(=O)CN2C(=O)NC(C)(c3ccc(Cl)cc3)C2=O)c(=O)n(-c2ccccc2)n1C (centres undefined),-4,-6,-9,6,-3
CCOc1ccccc1NC(=O)c1cc(S(=O)(=O)NCc2ccco2)ccc1F,0,-50,-8,50,-2
CCNC(=S)NNC(=O)CC(C)C,36*,20,3,-20,-1
CC(C)(C)c1ccc(C(CC(=O)O)NC(=O)c2ccccc2F)cc1 (centres undefined),-6,9,5,-9,0
COc1ccccc1OCC(O)Cn1nc(C)cc1C (centres undefined),74*,-35,-2,35,-1
Cc1cc(C)cc(NC(=O)CCCCCN2C(=O)[C@@H]3Cc4ccccc4CN3C2=O)c1,-1,-9,-7,9,-3
O=c1cc2oc3cc(O)c(O)cc3c(-c3ccccc3O)c-2cc1O,26,-27,-112,27,47*
Cc1ccccc1OCC(=O)OCC(=O)c1cc(C)n(C2CC2)c1C,46*,.,-10,.,-2
COc1cccc(-c2nc(CS(=O)CC(=O)NCCc3ccc(C)cc3)c(C)o2)c1 (centres undefined),1,1,-11,-1,-3
CCCCOc1ccc(-c2ncc(N)cn2)cc1,.,313*,1,-313,-1
O=C(N/N=C/c1cc(Br)ccc1O)Nc1ccccc1,-2,-50,0,50,-2
COc1ccc(C(=O)Nc2nc(CC(=O)NCCc3ccccc3OC)cs2)cc1,-1,-70,-15,70,-3
Cc1ccccc1NC(=S)N(CCN(C)C)C(C)c1ccccn1 (centres undefined),.,28,-6,-28,-1
COc1ccc(-c2nn(C)c3sc(C(=O)NCCN(C)C)cc23)cc1OC,-3,11,51*,-11,-2
Cc1cc(C)nc(NC(=O)Cc2ccc(Cl)cc2)c1,33*,-1,0,1,-2
COc1cccc(/C=N/NC(=O)c2cc(-c3ccccn3)nc3ccccc23)c1O,.,-103,-1,103*,-4
CN(C(=O)c1cccc(NC(=O)Cc2ccc(NC(=O)C3CCCN(C(=O)C4CCCC4)C3)cc2)c1)C1CCCC1 (centres undefined),-6,-68,-10,68,1
CN1CCN(c2nc(NCc3ccco3)nc(N)c2[N+](=O)[O-])CC1,-3,12,-8,-12,-2
O=C(Nc1nc2ccccc2[nH]1)c1ccc([N+](=O)[O-])cc1,-3,-6,4,6,0
Cn1c(=O)[nH]c(=O)c2c1nc(N1CCN(c3ccccc3)CC1)n2CCSc1ncccn1,0,71*,-10,-71,0
COc1ccc(CN2C3CCC2CC(NC(=O)c2cccc(F)c2)C3)cc1 (centres undefined),-1,-3,-8,3,-1
Cc1ccc(C(=O)N/N=C/c2c(O)ccc3ccccc23)cn1,-3,-93,-2,93*,.
O=C(COC(=O)c1ccc(NS(=O)(=O)c2cccs2)cc1)Nc1nc2c(F)c(F)c(F)cc2s1,-5,-22,37*,22,-2
Cn1c(N)c(S(=O)(=O)N2CCCC2)c(=O)n(C)c1=O,47*,-13,6,13,-1
SMILES,CAL PDZ FP-1,SR-BI DiI-HDL act,dFosB act,SR-BI DiI inh,CAL PDZ FP-2
CC(C)(C(=O)Nc1nccs1)c1ccccc1,66*,15,-5,-15,16
COc1ccc(NC(=O)NCc2ccncc2)c(OC)c1,.,-4,0,4,0
CCOc1ccc(C(=O)NC2CC3CCCC(C2)N3Cc2ccccc2)cc1 (centres undefined),-2,-6,-6,6,50*
Cc1cc(O)c(Sc2ccc(Cl)cc2)c(=O)[nH]1,55*,13,1,-13,1
CC(=O)NC(Cc1cccc(C)c1)C(=O)NC1CCN(C(=O)NCc2ccccc2)CC1 (centres undefined),2,10,-6,-10,0
Cc1cccc(C)c1NC(=O)Cn1nnc(C(=O)Nc2ccc(F)cc2F)c1N,-9,22,46*,-22,1
Cc1sc(NC(=O)c2ccco2)c(C(c2cccnc2)N2CCC(C)CC2)c1C (centres undefined),43*,2,-8,-2,0

# Screening data as filed in PubChem BioAssay.
